Data set [1] concerns the target NACHT, LRR and PYD domains-containing protein 3 (Mus musculus) (UniProt Q8R4B8). In words: Inhibition of NLRP3 inflammasome activation in LPS-treated mouse BMDM cells assessed as Bz-ATP-stimulated IL-1beta level at 1 uM incubated for 30 mins followed by Bz-ATP stimulation for 30 mins by ELISA method. Format: cell-based. Conditions: time 60.0 min. The procedure, abridged: (§1)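 Mouse BMDMs, C57BL/6 bone marrow cells differentiated 7 days with M-CSF 10 ng/mL, seeded 5 × 10^5/well. Primed with LPS 1 µg/mL for 2 h, then compound 1 µM in serum-free medium for 30 min, then Bz-ATP 100 µM for 30 min. Supernatant IL-1β by ELISA in pg/mL and as percent inhibition. Mean ± SEM of three independent experiments in triplicate.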
For orientation: ELISA stands for enzyme-linked immunosorbent assay.

For data set [2] the target is unchanged. Put plainly: Inhibition of NLRP3 inflammasome activation in LPS-treated mouse BMDM cells assessed as inhibition of Bz-ATP-stimulated IL-1beta release at 1 uM incubated for 30 mins followed by Bz-ATP stimulation for 30 mins by ELISA method relative to control. The format is cell-based. The following applies: time 60.0 min. The procedure, abridged:
as §1

A short description of data set [3]: Metabolic stability in human liver microsomes assessed as half life measured per mg protein at 1 uM measured upto 60 mins by LC-MS/MS analysis. Format: ADME, Microsome. The procedure, abridged: (§2)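 Pooled human or CD-1 male mouse liver microsomes at 0.5 mg/mL with test compound 1 µM in 50 mM phosphate pH 7.4 and 3 mM MgCl2, preincubated 10 min at 37 °C. Percent parent remaining vs 0 min measured by LC-MS/MS. Cli = k/microsomal conc. × 1000; mean ± SD, n = 2.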
A general note: Microsomes from liver hold many membrane-bound enzymes, among them those of drug oxidation.

The nature of data set [4]: Metabolic stability in mouse liver microsomes assessed as half life measured per mg protein at 1 uM measured upto 60 mins by LC-MS/MS analysis. The format is ADME, Microsome. The method, boiled down: as §2
Data set [5] in a line: Metabolic stability in human liver microsomes assessed as intrinsic clearance measured per mg protein at 1 uM measured upto 60 mins by LC-MS/MS analysis. The format is ADME, Microsome. The following applies: read-out: CLH. The method, boiled down: as §2
Data set [6] is described as follows: Metabolic stability in mouse liver microsomes assessed as intrinsic clearance measured per mg protein at 1 uM measured upto 60 mins by LC-MS/MS analysis. The following applies: read-out: CLH. Format: ADME, Microsome. The method, boiled down: as §2

Chain of NACHT, LRR and PYD domains-containing protein 3 (Mus musculus) (Q8R4B8 whole entry, the tested form may be a part): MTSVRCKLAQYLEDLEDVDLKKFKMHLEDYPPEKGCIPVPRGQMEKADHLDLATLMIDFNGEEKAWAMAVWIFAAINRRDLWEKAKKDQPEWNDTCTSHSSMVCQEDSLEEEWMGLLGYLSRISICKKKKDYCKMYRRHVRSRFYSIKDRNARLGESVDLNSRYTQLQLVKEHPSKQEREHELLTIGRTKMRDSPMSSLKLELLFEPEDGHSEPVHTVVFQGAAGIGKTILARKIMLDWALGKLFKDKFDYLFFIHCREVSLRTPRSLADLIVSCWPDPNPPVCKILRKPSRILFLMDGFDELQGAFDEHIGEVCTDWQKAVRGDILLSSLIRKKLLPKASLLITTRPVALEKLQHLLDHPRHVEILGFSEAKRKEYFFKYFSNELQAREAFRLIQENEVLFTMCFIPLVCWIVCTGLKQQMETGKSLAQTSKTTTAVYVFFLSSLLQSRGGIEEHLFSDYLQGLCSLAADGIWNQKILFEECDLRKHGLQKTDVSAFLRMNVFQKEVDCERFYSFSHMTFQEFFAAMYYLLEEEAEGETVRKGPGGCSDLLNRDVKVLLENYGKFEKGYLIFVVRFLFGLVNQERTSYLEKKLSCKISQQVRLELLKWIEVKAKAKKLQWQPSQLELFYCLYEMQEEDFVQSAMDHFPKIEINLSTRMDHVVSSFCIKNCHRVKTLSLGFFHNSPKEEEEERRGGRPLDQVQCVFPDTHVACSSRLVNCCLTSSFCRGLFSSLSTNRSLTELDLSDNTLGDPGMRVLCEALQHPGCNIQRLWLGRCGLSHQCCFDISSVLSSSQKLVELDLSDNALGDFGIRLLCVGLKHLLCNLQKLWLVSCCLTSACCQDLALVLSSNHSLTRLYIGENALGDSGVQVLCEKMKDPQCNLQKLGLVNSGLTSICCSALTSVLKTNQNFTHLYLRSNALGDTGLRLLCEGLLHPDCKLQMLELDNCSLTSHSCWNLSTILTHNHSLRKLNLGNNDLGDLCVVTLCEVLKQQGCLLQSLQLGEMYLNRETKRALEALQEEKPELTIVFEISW

On to `Nc1ccc(S(=O)(=O)N[C@H](Cc2ccccc2)C(=O)Nc2c3c(cc4c2CCC4)CCC3)cc1`, for which the Activity in data set [1] worked out at 152 pg/mL. In data set [2], the inhibition was 46.4%.

`O=C(CCNS(=O)(=O)c1ccc([N+](=O)[O-])cc1)Nc1c2c(cc3c1CCC3)CCC2`: in data set [1], the Activity turned out to be 180 pg/mL. For the same compound, the inhibition in data set [2] worked out at 36.5%.

For `Nc1ccc(S(=O)(=O)N[C@@H](Cc2ccccc2)C(=O)Nc2c3c(cc4c2CCC4)CCC3)cc1`, in data set [1], the Activity stood at 175 pg/mL. Moreover, the inhibition in data set [2] was 38%.

With `Nc1ccc(S(=O)(=O)N2CCCC[C@H]2C(=O)Nc2c3c(cc4c2CCC4)CCC3)cc1`, the Activity in data set [1] is 211 pg/mL. Further, in data set [2], the inhibition came out at 25.4%.

Take `O=C(Nc1c2c(cc3c1CCC3)CCC2)[C@@H](Cc1ccccc1)NS(=O)(=O)c1ccc([N+](=O)[O-])cc1`: the Activity in data set [1] stood at 143 pg/mL. For the same compound, the inhibition in data set [2] was found to be 49.5%.

Turning to `CC(C)C[C@H](NS(=O)(=O)c1ccc(N)cc1)C(=O)Nc1c2c(cc3c1CCC3)CCC2`, in data set [1], the Activity was determined as 194 pg/mL. Moreover, the inhibition in data set [2] is 31.5%.

In the case of `O=C(Nc1c2c(cc3c1CCC3)CCC2)[C@@H]1CCCN1S(=O)(=O)c1ccc([N+](=O)[O-])cc1`, the Activity in data set [1] turned out to be 210 pg/mL. Further, the inhibition in data set [2] is 25.7%.

With `C[C@H](NS(=O)(=O)c1ccc(N)cc1)C(=O)Nc1c2c(cc3c1CCC3)CCC2`, the inhibition in data set [2] amounted to 17.3%.

Regarding `CC(C)[C@@H](NS(=O)(=O)c1ccc(N)cc1)C(=O)Nc1c2c(cc3c1CCC3)CCC2`, in data set [2], the inhibition was 25.1%.

Turning to `Nc1ccc(S(=O)(=O)N2CCC[C@H]2C(=O)Nc2c3c(cc4c2CCC4)CCC3)cc1`, the Activity in data set [1] amounted to 165 pg/mL. The inhibition in data set [2] was determined as 41.6%.

Take `O=C(Nc1c2c(cc3c1CCC3)CCC2)[C@H](Cc1ccccc1)NS(=O)(=O)c1ccc([N+](=O)[O-])cc1`: the Activity in data set [1] was determined as 227 pg/mL. Moreover, in data set [2], the inhibition stood at 19.8%.

With `O=C(Nc1c2c(cc3c1CCC3)CCC2)[C@H](Cc1ccc(O)cc1)NS(=O)(=O)c1ccc([N+](=O)[O-])cc1`, the inhibition in data set [2] is 34.7%.

For the compound `O=C(Nc1c2c(cc3c1CCC3)CCC2)[C@@H]1Cc2ccccc2CN1S(=O)(=O)c1ccc([N+](=O)[O-])cc1`, the Activity in data set [1] came out at 131 pg/mL. In data set [2], the inhibition came to 53.7%.

With `NCCCC[C@H](NS(=O)(=O)c1ccc(N)cc1)C(=O)Nc1c2c(cc3c1CCC3)CCC2`, the Activity in data set [1] was 203 pg/mL. Besides, in data set [2], the inhibition was 28.4%.

As to `NCCCC[C@H](NS(=O)(=O)c1ccc([N+](=O)[O-])cc1)C(=O)Nc1c2c(cc3c1CCC3)CCC2`, the Activity in data set [1] is 149 pg/mL. Further, the inhibition in data set [2] came to 47.5%.

For `O=C(Nc1c2c(cc3c1CCC3)CCC2)[C@@H]1CCCCN1S(=O)(=O)c1ccc([N+](=O)[O-])cc1`, the Activity in data set [1] worked out at 135 pg/mL. For the same compound, in data set [2], the inhibition was determined as 52.4%.

Turning to `Nc1ccc(S(=O)(=O)N[C@H](C(=O)Nc2c3c(cc4c2CCC4)CCC3)c2ccccc2)cc1`, the Activity in data set [1] came to 237 pg/mL. Also, the inhibition in data set [2] worked out at 16.1%.

For the compound `Nc1ccc(S(=O)(=O)NCCC(=O)Nc2c3c(cc4c2CCC4)CCC3)cc1`, the Activity in data set [1] was 220 pg/mL. The inhibition in data set [2] was found to be 22.3%.

On to `O=C(Nc1c2c(cc3c1CCC3)CCC2)[C@H](CNS(=O)(=O)c1ccc([N+](=O)[O-])cc1)c1ccccc1`, for which the Activity in data set [1] was found to be 156 pg/mL. In addition, the inhibition in data set [2] was 44.8%.

Turning to `CC(C)C[C@H](NS(=O)(=O)c1ccc([N+](=O)[O-])cc1)C(=O)Nc1c2c(cc3c1CCC3)CCC2`, the Activity in data set [1] is 131 pg/mL. In data set [2], the inhibition turned out to be 53.9%.

Regarding `CC(C)NCC(O)COc1cccc2ccccc12` (centres undefined) [PROPRANOLOL], the half-life at 1 µM in data set [3] worked out at 47 min; in data set [4], 7.3 min.

For `CC(C)[C@H](NS(=O)(=O)c1ccc(N)cc1)C(=O)Nc1c2c(cc3c1CCC3)CCC2`, the inhibition in data set [2] worked out at 50.2%.

As to `CCOc1ccc2ccc(=O)oc2c1`, the half-life at 1 µM in data set [3] worked out at 8.3 min; in data set [4] it was 3.3 min. Moreover, the microsomal CLint at 1 µM was 168 µL/min/mg in data set [5] and 422 µL/min/mg in data set [6].

The term inhibition denotes the drop in the measured response relative to a control, in per cent. Usually half-life stands for how long it takes for the measured level to halve.

The values above are taken from ChEMBL document CHEMBL5380838, “Novel Aryl Sulfonamide Derivatives as NLRP3 Inflammasome Inhibitors for the Potential Treatment of Cancer” (J Med Chem, 2023).
